Data set [1] is described as follows: (§1) Metabolic stability in human liver microsomes assessed as compound remaining after 30 mins in presence of 1 mM NADPH. The data set is classed as ADME, Microsome. To be noted: liver microsomes, read-out: Stability. A digest of the protocol: (§2)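 Liver microsomes (0.5 mg protein) in phosphate buffer with 1 mM NADPH, incubated 30 min at 37 °C; read-out is the percentage of parent compound remaining.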

Data set [2] addresses Gamma-secretase. The data set can be described thus: Inhibition of gamma-secretase-mediated notch cleavage in human SNC cells by ELISA. Type of data set: cell-based. On the technique in general: In an ELISA, binding on a coated surface is turned into a signal by an enzyme label.
For data set [3], the target named is Gamma-secretase. Description: Inhibition of gamma-secretase-mediated notch cleavage in human IMR-32 cells after 2 hrs by ELISA. The data set is classed as cell-based.
Data set [4] has as its target Gamma-secretase (Homo sapiens) (UniProt Q96BI3+Q9NZ42+Q8WW43+P49768+Q92542+P49810). The data set can be described thus: Inhibition of gamma-secretase-mediated APP cleavage in human SNC cells by ELISA. The data set is classed as cell-based.
Data set [5] concerns the target Gamma-secretase. The data set can be described thus: Inhibition of gamma-secretase-mediated APP cleavage in human IMR-32 cells assessed as amyloid beta40 level after 2 hrs by ELISA. Type of data set: cell-based.
The nature of data set [6]: (§3) Metabolic stability in human liver microsomes assessed as compound remaining after 30 mins in presence of 1 mM UDPGA, 100 mM MgCl2 and 25 ug/ml alamethacin. The data set is classed as ADME, Microsome. The following applies: liver microsomes, read-out: Stability. A digest of the protocol: (§4)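 Glucuronidation conditions: liver microsomes (0.5 mg protein) in phosphate buffer with 1 mM UDPGA, 100 mM MgCl₂ and alamethacin, 30 min at 37 °C; the percentage of compound remaining is reported.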

The subject of data set [7] is Liver microsomes. The data set is described as §1. The data set is classed as ADME, Microsome. The following applies: microsomes, 0.5 h. Summed up:
as §2

Data set [8] has as its system Liver microsomes. Described as §3. The data set is classed as ADME, Microsome. To be noted: microsomes, 0.5 h. A digest of the protocol:
as §4

A short description of data set [9]: Ratio of drug level in FVB mouse brain to plasma. The data set is classed as ADME, cell-free. Summed up: (§5)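 Wild-type FVB mice received a single 5 mg/kg oral dose. Brain Aβ40 reduction and the brain/plasma compound ratio were determined 3 h post-dose.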
For data set [10], the system named is Mus musculus. The data set can be described thus: Neuroprotective activity in FVB mouse brain assessed as reduction in amyloid beta 40 level at 5 mg/kg, po after 3 hrs. Type of data set: functional. More on the design: scale not given: the % may be the effect or the level left. Summed up: as §5

The IC50 is the point on the concentration scale where inhibition reaches its midpoint. With `O=S(=O)(c1ccc(Cl)cc1)N1CCc2n[nH]cc2C1CO` (stereo not drawn), the remaining at 0.5 h in [1] amounted to 84%. In addition, the IC50 in data set [2] is greater than 40000 nM; in data set [3] it was 8660 nM; in data set [5], 557 nM. In data set [4], this compound displayed an ED50 of 3130 nM.

As to `O=S(=O)(c1ccc(Cl)cc1)N1CCCCC1`, in data set [5], the IC50 was greater than 30000 nM.

`O=S(=O)(c1ccc(Cl)cc1)N1Cc2c[nH]nc2CC1c1cncnc1` (stereo not drawn): the values for the remaining at 0.5 h in [1] and in data set [6] were 67% and 70%, respectively. Moreover, the IC50 is greater than 40000 nM in data set [2], 10400 nM in [3] and 536 nM in data set [5]. The same compound showed an ED50 in data set [4] of 400 nM.

Consider `O=S(=O)(c1ccc(Cl)cc1)N1CCc2[nH]ncc2C1c1cncnc1` (stereo not drawn), for which the remaining at 0.5 h in [1] amounted to 50%; in data set [6] it was 85%. Moreover, the IC50 in data set [2] worked out at 2310 nM; in data set [3], 120 nM; in data set [5], 12 nM.

In the case of `CCOC(=O)C1c2c[nH]nc2CCN1S(=O)(=O)c1ccc(Cl)cc1` (stereo not drawn), the remaining at 0.5 h in data set [1] and in data set [6] was 1% throughout. Further, the IC50 in data set [2] was 10300 nM; in data set [3] it was 204 nM; in data set [5] it was 10.2 nM. Moreover, in data set [4], the ED50 is 137 nM.

Regarding `CCOC(=O)C1Cc2n[nH]cc2CN1S(=O)(=O)c1ccc(Cl)cc1` (stereo not drawn), in data set [1], the remaining at 0.5 h was 8%. Further, the values for the concentration for half-maximal inhibition (IC50) in data set [2], in [3] and in data set [5] were greater than 40000 nM, 5850 nM and 431 nM, respectively. The compound also yielded an ED50 in data set [4] of 1420 nM.

Regarding `O=S(=O)(c1ccc(Cl)cc1)N1Cc2c[nH]nc2CC1c1ccccc1` (stereo not drawn), the values for the remaining at 0.5 h in data set [1] and in [6] were 5% and 8%, respectively. Also, the IC50 in data set [2] was found to be 6510 nM; in data set [3] it was 598 nM; in data set [5] it was 7.7 nM. The same compound returned an ED50 in data set [4] of 55.3 nM.

With `CC[C@H]1Cc2n[nH]cc2[C@@H](CC)N1S(=O)(=O)c1ccc(Cl)cc1.Cl`, the Stability is given as 0% in data set [7] and 1% in [8]. Besides, the values for the IC50 in data set [2] and in data set [5] were 6850 nM and 62.6 nM, respectively.

As for `C[C@@H]1CCC[C@H](C)N1S(=O)(=O)c1ccc(Cl)cc1`, the IC50 in data set [5] was found to be 1000 nM.

On to `O=S(=O)(c1ccc(Cl)cc1)N1CCc2n[nH]cc2C1c1cncnc1` (stereo not drawn), for which the ED50 in data set [4] is 47.1 nM.

Turning to `CC[C@H]1Cc2n[nH]cc2[C@@H](c2ccc(Cl)cc2)N1S(=O)(=O)c1ccc(Cl)cc1` (racemic), the remaining at 0.5 h in data set [1] came out at 10%; in [6] it was 31%. In addition, the IC50 in data set [2] was 1570 nM; in data set [3] it was 75.5 nM; in data set [5], 3.7 nM. Moreover, the ED50 in data set [4] is 16.7 nM.

Regarding `CC[C@@H]1c2c[nH]nc2C[C@H](c2ccc(Cl)cc2)N1S(=O)(=O)c1ccc(Cl)cc1` (racemic), the figures for the remaining at 0.5 h in [1] and in [6] were 4% and 25%, respectively. In addition, the IC50 in data set [2] was 15500 nM; in data set [3] it was 126 nM; in data set [5], 22.4 nM. In data set [4], this compound had an ED50 of 182 nM.

As to `O=S(=O)(c1ccc(Cl)cc1)N1Cc2c[nH]nc2CC1Cc1ccccc1` (racemic), in data set [1], the remaining at 0.5 h is 3%. The IC50 was 16600 nM in data set [2], 1550 nM in [3] and 80.9 nM in [5]. In data set [4], the ED50 was 340 nM.

For the compound `CN(C)C(=O)OCC1c2c[nH]nc2CCN1S(=O)(=O)c1ccc(Cl)cc1` (racemic), the values for the remaining at 0.5 h in data set [1] and in data set [6] were 15% and 59%, respectively. The IC50 in data set [2] is greater than 40000 nM; in data set [3] it was 8250 nM; in data set [5], 350 nM. This compound registered an ED50 in data set [4] of 5320 nM.

As to `CC[C@H]1Cc2n[nH]cc2CN1S(=O)(=O)c1ccc(Cl)cc1` (racemic), the remaining at 0.5 h in [1] is 18%. Besides, the IC50 in [2] was 736 nM; in data set [3], 15.3 nM; in data set [5] it was 1.01 nM. Moreover, the ED50 in [4] was determined as 19 nM.

`CC1CCCCN1S(=O)(=O)c1ccc(Cl)cc1` (racemic): the IC50 in data set [5] came out at 8280 nM.

`CCC1CCCCN1S(=O)(=O)c1ccc(Cl)cc1` (racemic): in [5], the IC50 was 2000 nM.

Consider `CCCC1CCCCN1S(=O)(=O)c1ccc(Cl)cc1` (racemic), for which the IC50 in [5] stood at 1700 nM.

For the compound `O=S(=O)(c1ccc(Cl)cc1)N1CCCCC1c1ccccc1` (racemic), the IC50 in [5] was 760 nM.

`CC(C)C1Cc2n[nH]cc2CN1S(=O)(=O)c1ccc(Cl)cc1` (racemic): the remaining at 0.5 h in [1] was found to be 5%. In addition, the results for the IC50 in data set [2], in data set [3] and in data set [5] were 6760 nM, 87 nM and 16.1 nM, respectively. In data set [4], this compound registered an ED50 of 86 nM.

With `O=S(=O)(c1ccc(Cl)cc1)N1Cc2c[nH]nc2CC1c1nccs1` (racemic), the remaining at 0.5 h in data set [1] amounted to 54%; in data set [6], 8%. The IC50 in data set [2] is 33600 nM; in data set [3] it was 5750 nM; in data set [5], 244 nM. In [4], this compound displayed an ED50 of 1270 nM.

`O=S(=O)(c1ccc(Cl)cc1)N1CCc2n[nH]cc2C1c1nccs1` (racemic): in [1], the remaining at 0.5 h worked out at 57%. Further, the IC50 was found to be 6530 nM in data set [2], 858 nM in [3] and 29.1 nM in [5]. In [4], the ED50 amounted to 139 nM.

Consider `O=S(=O)(c1ccc(Cl)cc1)N1Cc2cn[nH]c2CC1c1ccc(Cl)cc1` (racemic), for which the figures for the remaining at 0.5 h in [1] and in data set [6] were 12% and 33%, respectively. Also, the IC50 turned out to be 2590 nM in [2], 311 nM in data set [3] and 3.4 nM in data set [5].

With `O=S(=O)(c1ccc(Cl)cc1)N1Cc2cn[nH]c2CC1c1ccc(F)cc1` (racemic), the remaining at 0.5 h in data set [1] amounted to 6%. Moreover, the results for the IC50 in [2], in data set [3] and in data set [5] were 5320 nM, 481 nM and 5.4 nM, respectively.

For `O=S(=O)(c1ccc(Cl)cc1)N1Cc2cn[nH]c2CC1c1cccc(F)c1` (racemic), the remaining at 0.5 h in data set [1] worked out at 14%; in data set [6], 0%. For the same compound, the IC50 in data set [2] is 11400 nM; in data set [3], 662 nM; in data set [5], 8.3 nM.

On to `O=S(=O)(c1ccc(Cl)cc1)N1Cc2c[nH]nc2CC1c1cc(F)cc(F)c1` (racemic), for which the remaining at 0.5 h in data set [1] is 3%; in data set [6] it was 0%. The IC50 in [2] was determined as 14100 nM; in data set [3], 776 nM; in data set [5] it was 9.7 nM. In addition, the ED50 in data set [4] was found to be 60.1 nM.

`CC[C@H]1Cc2n[nH]cc2[C@@H](CC)N1S(=O)(=O)c1ccc(Cl)cc1` (racemic) registered an ED50 in data set [4] of 1.27 nM.

In data set [4], `O=S(=O)(c1ccc(Cl)cc1)N1Cc2c[nH]nc2CC1c1ccc(Cl)cc1` (racemic) had an ED50 of 17.5 nM.

As for `O=S(=O)(c1ccc(Cl)cc1)N1Cc2c[nH]nc2CC1c1ccc(F)cc1` (racemic), in [4], the ED50 worked out at 28 nM.

In turn, `O=S(=O)(c1ccc(Cl)cc1)N1Cc2c[nH]nc2CC1c1cccc(F)c1` (racemic) registered an ED50 in [4] of 47.1 nM.

Regarding `CC[C@H]1Cc2n[nH]cc2[C@@H](CC)N1S(=O)(=O)c1ccc(Cl)cc1` (racemic) [ENT A], the Stability in data set [7] was 1%. Moreover, the IC50 in data set [2] worked out at 123 nM; in [3], 5 nM; in data set [5], 0.48 nM. Moreover, in [6], the remaining at 0.5 h was determined as 2%.

The term Kp denotes tissue or fluid exposure divided by exposure in the circulation. Consider `CC[C@H]1Cc2n[nH]cc2[C@@H](CC)N1S(=O)(=O)c1ccc(Cl)cc1` [ENT A], for which the Kp in data set [9] was 0.8. For the same compound, the Activity in data set [10] came to 25%. In addition, the IC50 was determined as 70 nM in data set [2], 5.8 nM in data set [3] and 0.35 nM in [5]. Further, the Stability in data set [8] was 1%.

These data come from ChEMBL document CHEMBL1156315, “Discovery of a novel sulfonamide-pyrazolopiperidine series as potent and efficacious gamma-secretase inhibitors” (Bioorg Med Chem Lett, 2010).
